Bioassay records: PubChem BioAssay, several laboratories
Shown are actives, neighbours in structure and some others; about 1.1% of the full set was active somewhere.
SENP1 inh: human SENP1 catalytic domain inhibitors, primary screen, biochemical, FRET, uHTS. Sentrin-specific protease 1 (Homo sapiens), Q9P0U3. recombinant SENP1 catalytic domain, CyPet-SUMO1-YPet FRET cleavage. inhibition, % at 10 µM. 360,000 compounds, 0.21% hits. AID 624204, 2012;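 active = inhibition at least 30% at 10 µM, raw YFP signal under a set limit, fluorescence ratio 0.5 to 1.5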;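 also: 0% = enzyme with DMSO and 100% = no enzyme wells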
Target sequence (Q9P0U3 419-644 limits assumed): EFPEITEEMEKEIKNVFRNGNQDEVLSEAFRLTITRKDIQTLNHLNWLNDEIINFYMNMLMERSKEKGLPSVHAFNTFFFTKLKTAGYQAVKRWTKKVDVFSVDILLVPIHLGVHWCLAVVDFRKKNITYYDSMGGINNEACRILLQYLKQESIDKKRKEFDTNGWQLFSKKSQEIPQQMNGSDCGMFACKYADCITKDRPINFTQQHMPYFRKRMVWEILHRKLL
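Test system: recombinant human SENP1 catalytic domain, His6-tagged / Medium: pH 8 Tris buffer with EDTA, NaCl, BME, BSA, NP40, catalase / Also added: SUMO1 FRET substrate flanked by Cypet and Ypet, 25 nM / Times: 50 min reaction at room temperature / Signal: FRET, CFP and YFP emission / Control set: no-enzyme low control and enzyme-plus-DMSO high control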
FAS TE block: FAS thioesterase domain inhibitors, primary screen, biochemical, fluorescence intensity, uHTS; recombinant FAS-TE, OMFH fluorogenic substrate, fluorescence endpoint; inhibition, % at 15 µM; 360,000 compounds, 0.67% hits; AID 602261, 2012;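 active = compounds whose normalised, plate-corrected inhibition of enzyme fluorescence in the single-dose primary screen is 50% or more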;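 also: 0% = DMSO with enzyme and 100% = substrate without enzyme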
ABCB6 inh 2: ABCB6 transporter inhibitors, primary screen, K562-ABCB6 cells, flow cytometry, MLPCN library; ATP-binding cassette sub-family B member 6 (Homo sapiens), Q9NP58; K562-ABCB6 porphyrin accumulation, 1 h; hits give low values; fluorescence ratio to DMSO, % at 10 µM; 360,000 compounds, 0.19% hits;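 active = fluorescence ratio to DMSO below 75%, the collection mean minus 3 SD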;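 also: signal is porphyrin accumulated inside mitochondria; 100% equals median channel fluorescence of DMSO control wells; lower ratio means ABCB6 inhibition with less porphyrin fluorescence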
iPSC survival up: enhancers of single-cell hiPSC survival, primary screen, ATPlite luminescence | 100% = ROCK inhibitor wells, 0% = DMSO | survival enhancement, % at 20 µM | 360,000 compounds, 0.044% hits; in the data active = survival enhancement above about 18%;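 also: cells exposed to compounds for 16 hours before the ATP read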
FAS-TE inh conf: FAS thioesterase domain inhibitors, confirmation, biochemical, fluorescence intensity, single concentration; shares compounds with FAS TE block; recombinant FAS-TE, OMFH fluorogenic substrate; inhibition, % at 15 µM; 2,300 compounds, 45% hits;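 active = compounds inhibiting the enzyme by at least 50% at 15 µM in any one of the replicates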;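 also: 0% = enzyme with DMSO only and 100% = wells lacking enzyme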
An asterisk follows results filed as active; . = no result shown.

SMILES | SENP1 inh | FAS TE block | ABCB6 inh 2 | iPSC survival up | FAS-TE inh conf
Cc1ccc(CN2C(=O)C(Cc3ccccc3)Nc3ncnc(N4CCN(c5ccccc5)CC4)c32)cc1 (stereo not drawn) | 4.9 | 62.4* | 100.0 | -2.4 | 12.0
O=C(c1ccc(Cl)cc1)[C@@H]1[C@@H]2C(=O)N(c3ccc(Cl)cc3)C(=O)[C@@H]2C2c3ccccc3C=NN21 (stereo partly drawn) | 15.3 | 69.3* | 100.0 | 1.3 | 10.4
COC(=O)[C@@]1(Cc2ccc(F)cc2)[C@H]2c3cc(C(=O)N4CCCC4)n(CCc4c[nH]c5ccccc45)c3C[C@H]2CN1C(=O)c1ccccc1 | -1.1 | 62.2* | 97.0 | -0.7 | 15.5
Cc1ccc(C(=O)Nc2ccccc2N2CCCCC2)cc1[N+](=O)[O-] | -0.2 | 45.6 | 90.0 | -1.0 | .
O=C(NNS(=O)(=O)c1ccc([N+](=O)[O-])cc1)c1ccc([N+](=O)[O-])cc1 | -1.5 | 73.6* | 99.0 | -0.1 | 77.1*
Cc1cc(C)c(C#N)c(SCS(=O)Cc2ccc(Cl)cc2)n1 (stereo not drawn) | 2.8 | 69.4* | 98.0 | -0.1 | 70.7*
COC(=O)c1ccccc1NC(=S)NC(NC(=O)c1ccco1)C(Cl)(Cl)Cl (stereo not drawn) | 0.3 | 50.5* | 101.0 | 0.1 | 42.0
CC1C(=O)Nc2ccccc2N1C(=O)c1ccccc1 (stereo not drawn) | 2.4 | -8.6 | 96.0 | -0.4 | .
O=C(OCc1ccc(Br)cc1)c1cc([N+](=O)[O-])ccc1N1CCOCC1 | 1.6 | 72.8* | 111.0 | -0.3 | 5.7
COc1ccc(-n2c(SCc3ccc([N+](=O)[O-])cc3)nnc2-c2ccccc2)cc1 | 3.9 | 56.0* | 89.0 | -0.4 | 51.1*
C[C@@H]1CCCCO[C@H](CN(C)C(=O)Nc2cccc3ccccc23)[C@@H](C)CN([C@H](C)CO)C(=O)c2cc(NC(=O)c3ccccc3)ccc2O1 | -0.5 | 77.9* | 95.0 | 0.6 | -0.4
COC(=O)c1ccccc1NC(=S)NC(NC(=O)COc1ccccc1)C(Cl)(Cl)Cl (stereo not drawn) | 0.3 | 71.0* | 92.0 | -3.2 | 36.5
Cc1ccc(C)c(S(=O)(=O)N2CCN(C(=O)Cc3ccc(S(=O)(=O)N4CCOCC4)s3)CC2)c1 | -3.9 | 69.4* | 97.0 | -0.4 | 63.0*
Cc1sc(NC(=O)Cc2ccc3c(c2)OCO3)nc1-c1ccc2c(c1)CCN2C(=O)c1ccccc1F | -0.6 | 81.2* | 91.0 | 0.6 | 13.8
Cc1nn(-c2ccccc2)c(N2CCCCC2)c1/C=N/NC(=O)c1ccncc1 | 2.4 | 16.8 | 103.0 | -1.9 | .
CC(C)(C)NC(=O)CN1C(=O)NC(c2ccccc2)(c2ccccc2)C1=O | 0.3 | -3.0 | 98.0 | 0.4 | .
O=c1cc[nH]c2c1ccc1cccnc12 | 1.8 | -7.9 | 107.0 | 9.3 | .
O=C1OCCN1C(=O)[C@H]1[C@H](c2ccc([N+](=O)[O-])cc2)C(c2ccccc2)=NN1c1ccc(Br)cc1 | 2.3 | 90.0* | 98.0 | 0.8 | 11.7
O=C(NC(NC(=S)Nc1ccccc1C(=O)O)C(Cl)(Cl)Cl)c1ccco1 (stereo not drawn) | 1.7 | 0.3 | 104.0 | 1.2 | .
NC(=O)Cn1c(=O)n(CCc2ccccc2)c(=O)c2c3c(sc21)CCCC3 | 2.5 | 7.6 | 97.0 | -1.2 | .
O=C(O)c1ccc(Nc2nc(-c3ccc([N+](=O)[O-])cc3)nc3ccccc23)cc1 | 0.6 | 54.9* | 100.0 | 0.1 | 7.2
COCCOc1ccc(C(F)(F)F)cc1NC(=O)COC(=O)c1cc([N+](=O)[O-])ccc1N1CCOCC1 | 0.5 | 71.6* | 95.0 | 0.0 | 30.2*
CN(CC(=O)N1CCOCC1)S(=O)(=O)c1ccc2ccccc2c1 | -0.9 | -1.3 | 99.0 | 0.0 | .
CC[C@@H]1C(c2cccc(C)c2)=NN(c2ccccc2)[C@H]1C(=O)N1CCOC1=O | 6.9 | 16.2 | 99.0 | 0.6 | .
CCOC(=O)Cn1nc(C)c(NC(=O)COc2ccc(C)c(C)c2)c1C | -0.2 | -0.3 | 96.0 | 0.0 | .
SMILES | SENP1 inh | FAS TE block | ABCB6 inh 2 | iPSC survival up | FAS-TE inh conf
O=C(CSc1nnc(-c2c[nH]c3ccccc23)o1)N1c2ccccc2CCc2ccccc21 | 2.9 | 55.3* | 84.0 | -1.3 | 11.1
Cc1ccc(C)c(COC(=O)c2cc([N+](=O)[O-])ccc2N2CCOCC2)c1 | -0.8 | 41.4 | 96.0 | 0.3 | .
O=C(CC1C[C@H](C(=O)N2CCCCC2)[C@@]2(CCc3ccccc3)c3[nH]c4ccccc4c3CCN2C1=O)NCc1cccc(C(F)(F)F)c1 (stereo partly drawn) | 0.5 | 53.9* | 100.0 | -2.6 | 29.2
O=C(Nc1cccc(S(=O)(=O)N2CCCCC2)c1)c1ccc2c(=O)n3c(nc2c1)CCCCC3 | 1.1 | 59.7* | 89.0 | 2.7 | 21.6
COc1ccc([C@@H]2[C@@H]3C(=O)N(C(C)(C)C)C(=O)[C@@H]3[C@]3(Cc4ccc(Cl)cc4)C(=O)N(c4cccc(C)c4)C(=O)N23)cc1 | 0.7 | 82.8* | 93.0 | -1.6 | 39.0
CC(=O)Nc1ccc(S(=O)(=O)NNC(=O)c2ccc([N+](=O)[O-])cc2)cc1 | -0.5 | 5.2 | 100.0 | -0.7 | .
COc1ccccc1Cn1nnc2c(=O)[nH]c(C3CCN(C(=O)c4ccc(F)cc4)CC3)nc21 | 0.4 | -6.1 | 98.0 | 5.7 | .
N#C/C(=C\c1cccc([N+](=O)[O-])c1)C(=O)NCc1cccnc1 | -2.4 | 11.8 | 101.0 | 12.0 | .
Cc1ccc(C)c(NC(=O)CN(C)C(=O)[C@@H](NC(N)=O)C(C)C)c1 | 1.4 | -7.5 | 93.0 | 0.5 | .
CC1(C)CC2CC(C)(CN2S(=O)(=O)c2ccc(C(=O)Nc3ccc(Cl)c(S(=O)(=O)N4CCOCC4)c3)cc2)C1 (stereo not drawn) | 2.9 | 80.2* | 92.0 | -3.1 | 13.3
O=C(NNS(=O)(=O)c1ccc([N+](=O)[O-])cc1)c1cnn(-c2ccccc2)c1-n1cccc1 | 1.7 | 65.4* | 89.0 | -0.3 | 74.6*
O=C(Nc1ccc(C(F)(F)F)cc1)C1CCCCN1S(=O)(=O)c1ccccc1 (stereo not drawn) | -2.9 | 23.6 | 97.0 | 0.1 | .
Cc1nc(N2CCN(c3ccccn3)CC2)c2c(C)c(C(=O)Nc3c(C)cc(Br)cc3C)sc2n1 | 4.8 | 73.1* | 95.0 | -0.6 | 15.1
COc1ccc(COC(=O)c2cc([N+](=O)[O-])ccc2N2CCOCC2)cc1F | -2.1 | 54.2* | 94.0 | -0.4 | 7.8
COc1ccc([C@@H]2[C@@H]3C(=O)N(C(C)(C)C)C(=O)[C@@H]3[C@]3(Cc4ccccc4)C(=O)N(c4ccc(OC)cc4)C(=O)N23)cc1 | 0.2 | 12.3 | 99.0 | 2.6 | .
Cc1nn(-c2ccccc2)c2[nH]c(=O)cc(C(F)F)c12 | -0.7 | -7.3 | 96.0 | -0.5 | .
CCN(C(=O)CSc1n[nH]c(N)n1)c1cccc2ccccc12 | 1.9 | -10.9 | 85.0 | -0.2 | .
CC(C(=O)NC1CCCC1)N1CCN(Cc2ccccc2)CC1 (stereo not drawn) | -2.8 | -8.7 | 93.0 | 3.1 | .
Cc1cccc(C2=NN(c3ccccc3)[C@@H](C(=O)N3CCOC3=O)[C@@H]2c2ccc([N+](=O)[O-])cc2)c1 | 2.5 | 91.5* | 96.0 | 0.3 | 17.5
